The values below come from ChEMBL document CHEMBL4406794, “N-(7-Cyano-6-(4-fluoro-3-(2-(3-(trifluoromethyl)phenyl)acetamido)phenoxy)benzo[d]thiazol-2-yl)cyclopropanecarboxamide (TAK-632) Analogues as Novel Necroptosis Inhibitors by Targeting Receptor-Interacting Protein Kinase 3 (RIPK3): Synthesis, Structure-Activity Relationships, and in Vivo Efficacy” (J Med Chem, 2019).

Data set [1] has as its target Dual specificity mitogen-activated protein kinase kinase 1 (Homo sapiens) (UniProt Q02750). In words: Inhibition of wild-type human full length MEK1 (M1 to V393 residues) expressed in mammalian expression system assessed as enzyme remaining activity at 1000 nM by Kinomescan method relative to control.
Data set [2] is described as follows: AUC (0 to t) in Sprague-Dawley rat at 5 mg/kg, po by LC-tandem mass spectrometry analysis. Type of data set: ADME, organism-based. To be noted: in vivo. A digest of the protocol: (§1)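 Male Sprague-Dawley rats dosed once i.v. at 1 mg/kg or intragastrically at 5 mg/kg. Compound dissolved in 5% DMSO, 10% Tween 80, 75% physiological saline at 0.2 and 1 mg/mL. Blood taken at several time points, plasma spun at 4 °C, stored at -80 °C, assayed by LC/MS/MS. Parameters from individual animals by noncompartmental analysis.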

In data set [3] the target is T1, Receptor-interacting serine/threonine-protein kinase 1 (Homo sapiens, UniProt Q13546).
T1 sequence (Q13546 whole entry): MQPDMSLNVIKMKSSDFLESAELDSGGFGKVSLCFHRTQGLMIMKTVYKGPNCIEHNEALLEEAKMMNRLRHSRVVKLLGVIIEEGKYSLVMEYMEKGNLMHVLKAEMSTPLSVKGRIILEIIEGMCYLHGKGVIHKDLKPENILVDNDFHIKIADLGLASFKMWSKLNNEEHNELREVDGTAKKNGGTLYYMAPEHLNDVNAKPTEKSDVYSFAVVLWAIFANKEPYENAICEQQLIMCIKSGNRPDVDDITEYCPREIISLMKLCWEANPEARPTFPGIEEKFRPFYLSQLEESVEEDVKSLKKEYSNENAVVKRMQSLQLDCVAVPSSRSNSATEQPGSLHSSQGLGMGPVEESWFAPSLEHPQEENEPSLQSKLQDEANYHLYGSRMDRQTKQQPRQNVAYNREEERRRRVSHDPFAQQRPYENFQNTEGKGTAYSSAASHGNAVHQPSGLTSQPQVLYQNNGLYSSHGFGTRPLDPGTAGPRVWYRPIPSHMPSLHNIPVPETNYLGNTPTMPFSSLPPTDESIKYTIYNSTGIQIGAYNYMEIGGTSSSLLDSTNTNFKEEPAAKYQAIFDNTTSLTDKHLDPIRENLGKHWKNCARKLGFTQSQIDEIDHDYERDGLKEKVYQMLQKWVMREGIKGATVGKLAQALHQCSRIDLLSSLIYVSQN
As to the kind of experiment: Binding affinity to wild-type human partial length RIPK1 (M1 to K305 residues) expressed in bacterial expression system after 1 hr by quantitative PCR based KINOMEscan assay. In outline: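 KINOMEscan competition binding. Bound kinase eluted with 0.5 μM nonbiotinylated ligand for 30 min and quantified by qPCR. Duplicates averaged.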

Another data set is filed under the species Homo sapiens. As to the kind of experiment: Selectivity ratio of Kd for human partial length RIPK1 (M1 to K305 residues) expressed in bacterial expression system to Kd for wild-type human partial length RIPK3 (M1 to Q307 residues) expressed in bacterial expression system.
Data set [4] can be described thus: AUC (0 to infinity) in Sprague-Dawley rat at 1 mg/kg, iv by LC-tandem mass spectrometry analysis. It counts as ADME, organism-based. On the set-up: dose 1 mg/kg, time infinity, route intravenous. As to conditions: in vivo. In outline:
as §1

A short description of data set [5]: Cmax in Sprague-Dawley rat at 1 mg/kg, iv by LC-tandem mass spectrometry analysis. It counts as ADME, organism-based. On the set-up: dose 1 mg/kg, route intravenous. To be noted: in vivo. A digest of the protocol: as §1
The target of data set [6] is T1, Receptor-interacting serine/threonine-protein kinase 1. As to the kind of experiment: Inhibition of RIPK1 phosphorylation in TNFalpha/smac mimetic/Z-VAD-fmk stimulated human HT-29 cells at 1 uM treated prior to TNFalpha/smac mimetic/Z-VAD-fmk stimulation and measured after 2 to 4 hrs by SDS-PAGE based immunoblot assay. It counts as cell-based. To be noted: ht-29, 1 µM.

Data set [7] has as its target Mitogen-activated protein kinase 8 (Homo sapiens) (UniProt P45983). In words: Inhibition of wild-type human full length JNK1 (M1 to Q384 residues) expressed in mammalian expression system assessed as enzyme remaining activity at 1000 nM by Kinomescan method relative to control.
Data set [8] addresses Hepatocyte growth factor receptor (Homo sapiens) (UniProt P08581). As to the kind of experiment: Inhibition of wild-type human partial length MET (D1010 to S1367 residues) expressed in bacterial expression system assessed as enzyme remaining activity at 1000 nM by Kinomescan method relative to control.
Data set [9] in a line: Clearance in Sprague-Dawley rat at 1 mg/kg, iv by LC-tandem mass spectrometry analysis. Type of data set: ADME, organism-based. As to conditions: in vivo. A digest of the protocol:
as §1

Another data set has as its system Mus musculus. In words: Protection against TNFalpha/Z-VAD-fmk-induced C57BL/6J mouse model of systemic inflammatory response syndrome assessed as increase in body temperature at 5 to 50 mg/kg, po administered via gavage 2 hrs prior to Z-VAD-fmk addition for 15 mins followed by TNFalpha stimulation for 1 hr and subsequent Z-VAD-fmk addition meaured up to 50 hrs post TNFalpha stimulation by electric thermometer. Type of data set: functional, organism-based. In outline: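 Female C57BL/6 mice, fasted overnight, n=10 per group. Compound given by oral gavage at 5, 25 or 50 mg/kg 2 h before TNF. z-VAD-fmk 180 µg i.p., then 15 min later mTNF-α 400 µg/kg i.v. in endotoxin-free PBS, then a further 70 µg z-VAD-fmk i.p. 1 h later. Body temperature and survival followed, compared with vehicle by one-way ANOVA.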

For a further data set, the system named is HT-29. As to the kind of experiment: Effect on TNFalpha/smac mimetic-induced apoptosis in human HT-29 cells at 3 uM treated prior to TNFalpha/smac mimetic stimulation and measured after 20 hrs by cell-Titer Glo luminescent cell viability assay. As to conditions: ht-29, 20 h.
The target of data set [10] is Proto-oncogene tyrosine-protein kinase Src (Homo sapiens) (UniProt P12931). As to the kind of experiment: Inhibition of wild-type human partial length SRC (L240 to L536 residues) expressed in bacterial expression system assessed as enzyme remaining activity at 1000 nM by Kinomescan method relative to control.
Data set [11] concerns the target Cyclin-dependent kinase 7 (Homo sapiens) (UniProt P50613). As to the kind of experiment: Inhibition of wild-type human full length CDK7 (M1 to L344 residues) expressed in mammalian expression system assessed as enzyme remaining activity at 1000 nM by Kinomescan method relative to control.
Data set [12] is described as follows: Cytotoxicity against human HT-29 cells measured after 12 hrs by CellTiter-Glo Luminescent assay. Type of data set: cell-based.
Data set [13] has as its target Vascular endothelial growth factor receptor 2 (Homo sapiens) (UniProt P35968). As to the kind of experiment: Inhibition of wild-type human partial length VEGFR2 (R787 to P1253 residues) expressed in mammalian expression system assessed as enzyme remaining activity at 1000 nM by Kinomescan method relative to control.
The target in data set [14] is Fibroblast growth factor receptor 3 (Homo sapiens) (UniProt P22607). As to the kind of experiment: Inhibition of wild-type human partial length FGFR3 (R442 to S771 residues) expressed in bacterial expression assessed as enzyme remaining activity at 1000 nM by Kinomescan method relative to control.
Data set [15] addresses Mixed lineage kinase domain-like protein (Homo sapiens) (UniProt Q8NB16). In words: Inhibition of MLKL phosphorylation in TNFalpha/smac mimetic/Z-VAD-fmk stimulated human HT-29 cells at 1 uM treated prior to TNFalpha/smac mimetic/Z-VAD-fmk stimulation and measured after 2 to 4 hrs by SDS-PAGE based immunoblot assay. It counts as cell-based. (A western blot detects proteins with antibodies after separation by electrophoresis.)

Data set [16] addresses Mitogen-activated protein kinase 14 (Homo sapiens) (UniProt Q16539). In words: Inhibition of wild-type human full length p38-alpha (M1 to S360 residues) expressed in bacterial expression system assessed as enzyme remaining activity at 1000 nM by Kinomescan method relative to control.

Active and inactive are the calls of the source. The rule behind the calls is not given here. Some results are limits rather than exact numbers.

By AUC(0-t) is commonly meant exposure summed from dosing to a finite time, without extrapolation to infinity. For orientation: Kd means the concentration at which binding is half-saturated. The low end stands for higher affinity, the high end for lower affinity. Usually AUC(0-inf) stands for the area under the concentration-time curve extrapolated to infinity. Read a high AUC(0-inf) as high exposure. In general, Cmax refers to the peak of the concentration-time curve. In general, clearance refers to a measure of how efficiently the substance is removed, as volume per time. Higher therefore signals a high capacity for elimination. The CC50 is the concentration giving 50% cytotoxicity. High values mean better tolerance by the cells, low ones harm at low concentration.

Cyclin-dependent kinase 7 (Homo sapiens), sequence (P50613 whole entry, the tested form may be a part): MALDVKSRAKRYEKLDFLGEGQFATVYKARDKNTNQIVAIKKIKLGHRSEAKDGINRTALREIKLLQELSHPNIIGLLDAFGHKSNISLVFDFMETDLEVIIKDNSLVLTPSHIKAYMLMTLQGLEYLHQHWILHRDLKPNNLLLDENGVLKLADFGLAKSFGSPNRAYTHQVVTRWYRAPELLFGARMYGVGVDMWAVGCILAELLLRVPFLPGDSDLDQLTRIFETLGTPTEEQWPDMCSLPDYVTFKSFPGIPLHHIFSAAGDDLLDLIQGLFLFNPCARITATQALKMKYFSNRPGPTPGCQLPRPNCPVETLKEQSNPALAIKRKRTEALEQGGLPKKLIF
Fibroblast growth factor receptor 3 (Homo sapiens), sequence (P22607 23-806 limits assumed): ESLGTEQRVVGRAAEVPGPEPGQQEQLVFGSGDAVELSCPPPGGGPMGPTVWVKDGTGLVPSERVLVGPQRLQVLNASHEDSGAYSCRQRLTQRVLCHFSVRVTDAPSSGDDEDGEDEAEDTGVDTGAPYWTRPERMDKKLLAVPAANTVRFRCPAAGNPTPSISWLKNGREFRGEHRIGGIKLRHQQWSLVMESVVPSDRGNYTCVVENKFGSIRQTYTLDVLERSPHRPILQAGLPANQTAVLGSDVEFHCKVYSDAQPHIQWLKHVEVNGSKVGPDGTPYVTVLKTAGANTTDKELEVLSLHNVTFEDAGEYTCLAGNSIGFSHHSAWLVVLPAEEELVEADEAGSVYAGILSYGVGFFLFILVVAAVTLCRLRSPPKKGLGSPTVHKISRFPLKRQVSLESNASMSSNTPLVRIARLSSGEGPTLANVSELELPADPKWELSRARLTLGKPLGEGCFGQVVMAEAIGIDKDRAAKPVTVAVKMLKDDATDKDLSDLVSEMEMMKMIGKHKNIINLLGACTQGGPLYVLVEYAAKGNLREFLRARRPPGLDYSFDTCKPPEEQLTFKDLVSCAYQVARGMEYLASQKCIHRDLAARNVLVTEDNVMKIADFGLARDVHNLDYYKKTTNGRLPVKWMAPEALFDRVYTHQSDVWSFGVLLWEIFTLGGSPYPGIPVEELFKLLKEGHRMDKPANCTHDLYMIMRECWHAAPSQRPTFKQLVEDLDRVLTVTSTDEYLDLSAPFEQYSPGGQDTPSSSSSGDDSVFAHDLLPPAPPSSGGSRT
Dual specificity mitogen-activated protein kinase kinase 1 (Homo sapiens), sequence (Q02750 whole entry, the tested form may be a part): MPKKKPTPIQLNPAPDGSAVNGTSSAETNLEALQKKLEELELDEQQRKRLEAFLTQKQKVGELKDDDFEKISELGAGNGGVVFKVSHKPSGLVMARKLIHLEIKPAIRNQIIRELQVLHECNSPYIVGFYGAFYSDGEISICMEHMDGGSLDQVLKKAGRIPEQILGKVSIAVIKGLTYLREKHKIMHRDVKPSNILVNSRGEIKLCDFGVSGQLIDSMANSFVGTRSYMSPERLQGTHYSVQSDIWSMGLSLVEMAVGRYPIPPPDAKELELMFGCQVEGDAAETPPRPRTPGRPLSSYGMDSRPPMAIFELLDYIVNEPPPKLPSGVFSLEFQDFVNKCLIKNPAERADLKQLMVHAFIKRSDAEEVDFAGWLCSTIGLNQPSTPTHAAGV
Vascular endothelial growth factor receptor 2 (Homo sapiens), sequence (P35968 whole entry, the tested form may be a part): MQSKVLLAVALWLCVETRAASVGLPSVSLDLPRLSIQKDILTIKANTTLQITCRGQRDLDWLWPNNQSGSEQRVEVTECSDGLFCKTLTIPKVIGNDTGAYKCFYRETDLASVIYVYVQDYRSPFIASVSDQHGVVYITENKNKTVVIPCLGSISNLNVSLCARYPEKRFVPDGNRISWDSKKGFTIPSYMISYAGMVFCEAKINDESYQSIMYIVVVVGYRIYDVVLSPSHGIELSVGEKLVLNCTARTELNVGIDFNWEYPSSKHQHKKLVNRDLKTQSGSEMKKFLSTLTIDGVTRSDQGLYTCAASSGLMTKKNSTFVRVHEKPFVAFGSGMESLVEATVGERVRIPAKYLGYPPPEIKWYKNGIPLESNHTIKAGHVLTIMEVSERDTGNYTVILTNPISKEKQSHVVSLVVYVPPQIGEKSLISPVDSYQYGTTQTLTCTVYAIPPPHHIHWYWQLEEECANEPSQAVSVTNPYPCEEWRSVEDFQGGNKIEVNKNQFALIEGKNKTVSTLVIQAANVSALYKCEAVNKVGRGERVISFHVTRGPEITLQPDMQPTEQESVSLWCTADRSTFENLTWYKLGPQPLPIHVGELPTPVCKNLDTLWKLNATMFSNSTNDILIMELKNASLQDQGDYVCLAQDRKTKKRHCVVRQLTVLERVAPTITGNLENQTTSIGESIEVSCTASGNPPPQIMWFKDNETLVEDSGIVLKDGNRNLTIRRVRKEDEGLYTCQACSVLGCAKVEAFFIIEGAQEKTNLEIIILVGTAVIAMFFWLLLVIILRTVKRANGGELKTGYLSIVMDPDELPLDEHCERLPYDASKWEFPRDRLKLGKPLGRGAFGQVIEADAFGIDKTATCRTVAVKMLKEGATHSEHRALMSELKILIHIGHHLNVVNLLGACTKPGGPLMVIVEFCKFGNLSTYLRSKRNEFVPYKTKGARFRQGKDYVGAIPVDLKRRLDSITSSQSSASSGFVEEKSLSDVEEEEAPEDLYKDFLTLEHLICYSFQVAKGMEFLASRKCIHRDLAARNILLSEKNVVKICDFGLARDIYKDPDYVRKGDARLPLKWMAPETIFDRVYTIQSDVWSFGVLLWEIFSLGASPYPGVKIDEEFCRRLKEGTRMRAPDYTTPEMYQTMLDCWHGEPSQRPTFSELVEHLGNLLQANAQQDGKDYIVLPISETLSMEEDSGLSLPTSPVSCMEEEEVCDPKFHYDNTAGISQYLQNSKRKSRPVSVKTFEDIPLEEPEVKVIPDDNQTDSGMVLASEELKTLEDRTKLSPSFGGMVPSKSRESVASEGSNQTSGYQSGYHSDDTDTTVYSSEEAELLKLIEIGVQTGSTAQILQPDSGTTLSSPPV
Mitogen-activated protein kinase 14 (Homo sapiens), sequence (Q16539 whole entry, the tested form may be a part): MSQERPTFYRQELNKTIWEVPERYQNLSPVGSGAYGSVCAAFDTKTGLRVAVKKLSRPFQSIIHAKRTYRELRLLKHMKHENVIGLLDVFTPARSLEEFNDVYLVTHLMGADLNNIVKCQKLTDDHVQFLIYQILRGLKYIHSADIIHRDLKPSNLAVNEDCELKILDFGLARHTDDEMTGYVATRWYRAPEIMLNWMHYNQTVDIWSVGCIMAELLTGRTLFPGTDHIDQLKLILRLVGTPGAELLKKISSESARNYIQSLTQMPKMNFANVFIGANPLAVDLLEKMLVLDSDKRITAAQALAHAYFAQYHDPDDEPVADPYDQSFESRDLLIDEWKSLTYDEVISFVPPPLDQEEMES
Proto-oncogene tyrosine-protein kinase Src (Homo sapiens), sequence (P12931 2-536 limits assumed): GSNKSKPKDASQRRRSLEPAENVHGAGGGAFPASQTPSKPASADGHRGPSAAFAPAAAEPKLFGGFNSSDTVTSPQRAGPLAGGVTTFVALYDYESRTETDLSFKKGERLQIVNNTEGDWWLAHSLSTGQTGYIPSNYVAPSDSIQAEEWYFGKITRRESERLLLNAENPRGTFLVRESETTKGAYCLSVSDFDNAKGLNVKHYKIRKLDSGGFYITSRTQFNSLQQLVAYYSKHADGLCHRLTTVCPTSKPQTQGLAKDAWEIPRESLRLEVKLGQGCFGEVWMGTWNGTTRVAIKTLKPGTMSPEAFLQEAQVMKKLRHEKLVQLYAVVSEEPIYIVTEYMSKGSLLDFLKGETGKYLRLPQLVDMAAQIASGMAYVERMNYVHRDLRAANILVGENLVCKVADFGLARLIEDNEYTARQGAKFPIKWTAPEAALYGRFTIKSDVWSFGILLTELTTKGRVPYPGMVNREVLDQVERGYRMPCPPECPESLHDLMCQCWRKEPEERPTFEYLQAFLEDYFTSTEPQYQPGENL
Mitogen-activated protein kinase 8 (Homo sapiens), sequence (P45983 whole entry, the tested form may be a part): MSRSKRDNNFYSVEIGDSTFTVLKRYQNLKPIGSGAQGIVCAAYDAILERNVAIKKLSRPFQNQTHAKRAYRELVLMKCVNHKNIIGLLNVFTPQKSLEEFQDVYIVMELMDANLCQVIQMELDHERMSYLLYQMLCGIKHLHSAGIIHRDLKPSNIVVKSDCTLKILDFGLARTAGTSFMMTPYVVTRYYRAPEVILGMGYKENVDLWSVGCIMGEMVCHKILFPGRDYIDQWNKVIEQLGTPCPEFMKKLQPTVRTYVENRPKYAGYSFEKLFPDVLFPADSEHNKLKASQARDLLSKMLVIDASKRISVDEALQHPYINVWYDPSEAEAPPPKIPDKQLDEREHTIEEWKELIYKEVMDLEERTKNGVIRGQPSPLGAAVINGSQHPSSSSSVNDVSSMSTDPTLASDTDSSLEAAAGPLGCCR
Mixed lineage kinase domain-like protein (Homo sapiens), sequence (Q8NB16 whole entry, the tested form may be a part): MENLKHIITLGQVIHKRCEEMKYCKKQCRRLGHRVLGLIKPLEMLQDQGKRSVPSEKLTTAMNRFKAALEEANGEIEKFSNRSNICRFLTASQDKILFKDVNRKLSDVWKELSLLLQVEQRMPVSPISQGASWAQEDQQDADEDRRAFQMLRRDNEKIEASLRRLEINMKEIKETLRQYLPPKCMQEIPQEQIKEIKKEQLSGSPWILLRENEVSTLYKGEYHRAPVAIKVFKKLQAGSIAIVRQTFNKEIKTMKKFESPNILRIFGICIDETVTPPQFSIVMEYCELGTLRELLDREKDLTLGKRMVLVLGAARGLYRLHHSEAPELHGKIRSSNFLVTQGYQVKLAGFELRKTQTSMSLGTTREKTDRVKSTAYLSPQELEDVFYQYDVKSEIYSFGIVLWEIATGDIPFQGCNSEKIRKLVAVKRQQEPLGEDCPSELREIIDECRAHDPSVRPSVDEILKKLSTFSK

On to `O=C(Nc1cccc(Br)c1)Nc1cc(Oc2ccc3nc(NC(=O)C4CC4)sc3c2)ccc1F`, for which the Activity in data set [1] was 100%; in data set [7], 79%; in data set [8], 14%; with HT-29, “Non-Toxic”; in [10] it was 0%; in data set [11], 81%. Also, the Activity in data set [13] turned out to be 2.8%; in data set [14] it was 62%; in data set [16], 23%. The molecule also gave an area under the curve AUC(0-t) in data set [2] of 7010 ng·h/mL. For the same molecule, in data set [3], the Kd was greater than 5 µM. Also, in the data set filed under Homo sapiens, the Ratio is greater than 61.7. Moreover, the AUC(0-inf) in [4] came to 6500 ng·h/mL. Moreover, the Cmax in [5] was 4600 ng/mL. For the same molecule, in data set [6], the “inhibition (INH)” value is on record as “Not Active”. The clearance in data set [9] is 2.6 mL/min/kg. In the data set with Mus musculus, the result was Active. Besides, in data set [12], the CC50 at 12 h is greater than 50 µM. The inhibition result in data set [15] was “Active”.
